Measured values: article PMC2193001 (The Journal of Experimental Medicine, 1999)
Where two headings read alike, the source gives them in different places.

B1: OVA: chicken egg OVA control protein (protein, UniProt P01012 2-386, looked up)
Ovalbumin: GSIGAASMEFCFDVFKELKVHHANENIFYCPIAIMSALAMVYLGAKDSTRTQINKVVRFDKLPGFGDSIEAQCGTSVNVHSSLRDILNQITKPNDVYSFSLASRLYAEERYPILPEYLQCVKELYRGGLEPINFQTAADQARELINSWVESQTNGIIRNVLQPSSVDSQTAMVLVNAIVFKGLWEKAFKDEDTQAMPFRVTEQESKPVQMMYQIGLFRVASMASEKMKILELPFASGTMSMLVLLPDEVSGLEQLESIINFEKLTEWTSSNVMEERKIKVYLPRMKMEEKYNLTSVLMAMGITDVFSSSANLSGISSAESLKISQAVHAAHAEINEAGREVVGSAEAGVDAASVSEEFRADHPFLFCIKHIATNAVLFFGRCVSP

Assays:
[1] = tested on: ABLE T cells (LACK-specific TCR-transgenic); assay: Stimulation of ABLE T cells in vitro by peptides; type: cell-based, mouse
Outline: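 Single-cell suspensions (red cells lysed) from spleen and lymph node of BALB/c ABLE TCR-Cα0 mice supplied both T cells and APC. They were plated at 10^6 cells/well in duplicate in RPMI 1640 with 10% heat-inactivated FCS, glutamine, pyruvate and β2-ME, with test peptides over a concentration range. At 48 h, supernatants went to sandwich ELISA against recombinant standards. Wells were then pulsed with 1 μCi [3H]thymidine and harvested 18 h later.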

[2] = tested on: ABLE T cells (LACK-specific TCR-transgenic); assay: T cell antagonism assay; type: cell-based, mouse; conditions: for Inhibitory (antagonist) activity, overall: 0.1–100 μM, proliferation, IL-4 and IFN-γ
Outline: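 T cells: CD4+ cells enriched from BALB/c ABLE TCR-Cα0 spleen and lymph node by antibody/complement depletion (80% Vβ4+). APC: BALB/c TCR-Cα0 spleen cells, prepulsed 2 h at 37°C with 0.2 μM wild-type LACK peptide, washed, irradiated, then 2 h at 37°C with test peptide up to 100 μM (OVA323–336 control). 1.6 × 10^5 T cells/well were added. Cytokines were read by ELISA at 48 h; [3H]thymidine uptake over 48–66 h. Values are % inhibition versus prepulsed APC without added peptide.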

L. major LV39 [3] = tested on: L. major LV39; parameters: species or system Leishmania major; conditions: in vivo
[4] = tested on: Vβ4+ T cells of ABLE TCR-Cα^0 mice; conditions: mouse, in vivo
[5] = tested on: popliteal lymph node CD4+ T cells; conditions: mouse, in vivo
L. major LV39 [6] = tested on: L. major LV39; parameters: species or system Leishmania major; conditions: in vivo; remark: listed apart in the source
[7] = APC prepulsed with LACK peptide, 48 h ELISA

Molecule | IL-4 production by ABLE T cells ([1]; 48 h supernatants, ELISA, detection limit 50 pg/ml) | IFN-γ production by ABLE T cells ([1]; 48 h supernatants, ELISA, detection limit 1 ng/ml) | Concentration without proliferation of ABLE T cells (highest tested) ([1]; no proliferation even at concentrations up to 4 μM, [3H]thymidine) [µM] | Inhibitory (antagonist) activity, overall [2] | Inhibition of IFN-γ production [2, 7] | Inhibition of IL-4 production [2, 7] | Protection (L. major LV39 [3]) | Total number of transgenic T cells in draining lymph nodes [4] | Proliferation induced by LACK epitopes [5] | Protection (L. major LV39 [6])
ICFSPSLENPIVVSGSWD [LACK-N164] | neither cytokine was detected | neither cytokine was detected | > 4 | preferentially inhibited IL-4 production by ABLE T cells | inhibited consistently less | inhibited comparably to the LACK-K164 peptide | Subgroups of resistant and susceptible mice occurred | – | – | –
ISQAVHAAHAEINE [OVA323–336, reference compound] | – | – | – | no inhibitory activity | – | – | – | – | – | –
B1 | – | – | – | – | – | – | – | 2.9 × 10^5 | No proliferation was induced | in contrast to the LACK deletion mutant or OVA controls
